IC50, inhibition of growth and inhibition data for six compounds are collected here from ChEMBL document CHEMBL3232838, “Synthesis, crystal structure and biological evaluation of some novel 1,2,4-triazolo[3,4-b]-1,3,4-thiadiazoles and 1,2,4-triazolo[3,4-b]-1,3,4-thiadiazines” (Eur J Med Chem, 2014).

In one assay the target is Acetylcholinesterase (Electrophorus electricus, UniProt O42275). As to the kind of experiment: Inhibition of electric eel acetylcholinesterase using acetylthiocholine iodide as substrate preincubated for 10 mins before substrate addition after 15 mins by Ellman's method. A general note: DTNB colorimetry detects thiols as they appear.
Acetylcholinesterase, sequence (O42275 whole entry): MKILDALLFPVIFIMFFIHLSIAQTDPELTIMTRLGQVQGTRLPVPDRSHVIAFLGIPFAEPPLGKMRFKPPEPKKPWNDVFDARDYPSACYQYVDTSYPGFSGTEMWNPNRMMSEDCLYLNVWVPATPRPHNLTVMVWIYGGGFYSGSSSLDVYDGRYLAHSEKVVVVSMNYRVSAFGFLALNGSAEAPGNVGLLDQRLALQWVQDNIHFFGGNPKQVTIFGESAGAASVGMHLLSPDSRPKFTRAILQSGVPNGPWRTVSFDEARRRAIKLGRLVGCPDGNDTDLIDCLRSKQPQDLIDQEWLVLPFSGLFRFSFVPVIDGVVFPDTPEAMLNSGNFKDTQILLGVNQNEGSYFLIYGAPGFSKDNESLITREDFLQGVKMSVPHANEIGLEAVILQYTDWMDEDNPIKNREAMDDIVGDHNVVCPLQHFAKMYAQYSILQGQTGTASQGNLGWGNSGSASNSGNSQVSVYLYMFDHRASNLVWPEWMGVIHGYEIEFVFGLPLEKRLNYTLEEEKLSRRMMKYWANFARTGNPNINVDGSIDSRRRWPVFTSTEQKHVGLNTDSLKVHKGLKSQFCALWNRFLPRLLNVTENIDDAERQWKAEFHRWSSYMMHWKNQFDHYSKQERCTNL
In the next assay the target is Cholinesterase (Homo sapiens, UniProt P06276). Put plainly: Inhibition of human BChE using butyrylthiocholine iodide as substrate preincubated for 10 mins before substrate addition after 15 mins by Ellman's method. The procedure, abridged: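 Ellman assay in 50 mM Tris-HCl, 0.1 M NaCl, 0.02 M MgCl2, pH 8.0, with DMSO at 1% final. hBChE (3.4 U/mg) is preincubated with compound for 10 min at 25 °C. Blanks lack enzyme or substrate. IC50 from linear regression.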
Cholinesterase, sequence (P06276 whole entry): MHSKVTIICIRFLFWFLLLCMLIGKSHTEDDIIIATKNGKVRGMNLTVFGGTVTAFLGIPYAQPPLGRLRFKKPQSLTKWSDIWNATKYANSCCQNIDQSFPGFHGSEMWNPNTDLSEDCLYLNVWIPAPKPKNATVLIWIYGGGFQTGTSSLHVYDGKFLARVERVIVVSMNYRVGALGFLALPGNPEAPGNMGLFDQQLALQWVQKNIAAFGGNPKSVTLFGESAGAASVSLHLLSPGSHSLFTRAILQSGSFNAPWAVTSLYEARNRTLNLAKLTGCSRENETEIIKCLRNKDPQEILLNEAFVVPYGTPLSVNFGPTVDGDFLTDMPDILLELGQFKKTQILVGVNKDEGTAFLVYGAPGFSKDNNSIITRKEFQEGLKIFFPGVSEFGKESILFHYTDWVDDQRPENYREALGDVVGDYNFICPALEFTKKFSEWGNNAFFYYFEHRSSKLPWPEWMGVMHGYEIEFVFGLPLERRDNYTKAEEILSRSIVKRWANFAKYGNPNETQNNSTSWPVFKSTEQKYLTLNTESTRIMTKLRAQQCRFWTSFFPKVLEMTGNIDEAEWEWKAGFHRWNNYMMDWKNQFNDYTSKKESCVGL

Assay [1] addresses Intestinal-type alkaline phosphatase (Bos taurus, UniProt P19111). Put plainly: Inhibition of calf intestinal alkaline phosphatase using p-nitrophenyl phosphate as substrate preincubated for 10 mins before substrate addition after 30 mins.
The nature of assay [2]: Anticancer activity against Syrian golden hamster BHK21 cells at 100 uM after 48 hrs by SRB assay. Format: functional. The settings on record: Mesocricetus auratus, BHK-21, 48 h; read-out: GI. The procedure, abridged: (§1)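 RPMI-1640 culture with 10% heat-inactivated FBS, 2 mM glutamine, 1 mM pyruvate and penicillin/streptomycin at 37 °C, 5% CO2. Cells per 96-well well: H157 10⁴, BHK-21 5×10⁴. After 24 h, monolayers were exposed to 100, 10, 1 or 0.1 µM compound for 48 h, with vincristine as standard. Cells were fixed in cold 50% TCA (4 °C, 1 h) and stained with 0.4% SRB in 1% acetic acid (30 min). Dye was dissolved in 10 mM Tris and read at A490 minus A630. Read-out was percent inhibition.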

The nature of assay [3]: Anticancer activity against Syrian golden hamster BHK21 cells at 10 uM after 48 hrs by SRB assay. Format: functional. Conditions: Mesocricetus auratus, BHK-21, 48 h; read-out: GI. The gist of the method:
as §1
(In general: In SRB staining, fixed cells bind dye roughly in proportion to their protein.)

Assay [4] in a line: Anticancer activity against Syrian golden hamster BHK21 cells at 1 uM after 48 hrs by SRB assay. Format: functional. Conditions: Mesocricetus auratus, BHK-21, 48 h; read-out: GI. The procedure, abridged:
as §1

Assay [5] in a line: Anticancer activity against Syrian golden hamster BHK21 cells at 0.1 uM after 48 hrs by SRB assay. Format: functional. The settings on record: Mesocricetus auratus, BHK-21, 48 h; read-out: GI. The procedure, abridged: as §1
Assay [6] concerns NCI-H157. Put plainly: Anticancer activity against human NCI-H157 cells at 100 uM after 48 hrs by SRB assay. Conditions: NCI-H157, 48 h, read-out: GI. Format: functional. The gist of the method: as §1
In assay [7] the test system is NCI-H157. Put plainly: Anticancer activity against human NCI-H157 cells at 10 uM after 48 hrs by SRB assay. Format: functional. The settings on record: NCI-H157, 48 h, read-out: GI. The procedure, abridged: as §1
Assay [8] relates to NCI-H157. As to the kind of experiment: Anticancer activity against human NCI-H157 cells at 1 uM after 48 hrs by SRB assay. Format: functional. Conditions: NCI-H157, 48 h, read-out: GI. The procedure, abridged: as §1
Assay [9] relates to NCI-H157. As to the kind of experiment: Anticancer activity against human NCI-H157 cells at 0.1 uM after 48 hrs by SRB assay. Format: functional. Conditions: NCI-H157, 48 h, read-out: GI. The procedure, abridged: as §1
Assay [10] concerns Leishmania major. Put plainly: Antileishmanial activity against promastigote form of Leishmania major at 100 uM after 72 hrs by MTT assay. Format: functional. The procedure, abridged: (§2)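 Log-phase promastigotes grown at 25 °C in phenol-red-free D-MEM/F-12 with 10% heat-inactivated FBS, washed in PBS, seeded at 2.5×10⁶/mL (100 µL/well). Compounds in triplicate wells, 72 h at 25 °C; amphotericin B standard. MTT (5 mg/mL stock) 3 h, stopped with 50% isopropanol/10% SDS, OD570 minus 690. Percent inhibition vs control; mean ± SEM of three independent experiments.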
For orientation: Formazan colour is commonly taken as a measure of viable cells.

In assay [11] the test system is Leishmania major. As to the kind of experiment: Antileishmanial activity against promastigote form of Leishmania major at 10 uM after 72 hrs by MTT assay. Format: functional. The gist of the method:
as §2

For assay [12], the system named is Leishmania major. As to the kind of experiment: Antileishmanial activity against promastigote form of Leishmania major at 1 uM after 72 hrs by MTT assay. Format: functional. The gist of the method: as §2
For assay [13], the system named is Leishmania major. As to the kind of experiment: Antileishmanial activity against promastigote form of Leishmania major at 0.1 uM after 72 hrs by MTT assay. Format: functional. The gist of the method: as §2

SMILES strings stand for the structures.

Intestinal-type alkaline phosphatase, sequence (P19111 whole entry): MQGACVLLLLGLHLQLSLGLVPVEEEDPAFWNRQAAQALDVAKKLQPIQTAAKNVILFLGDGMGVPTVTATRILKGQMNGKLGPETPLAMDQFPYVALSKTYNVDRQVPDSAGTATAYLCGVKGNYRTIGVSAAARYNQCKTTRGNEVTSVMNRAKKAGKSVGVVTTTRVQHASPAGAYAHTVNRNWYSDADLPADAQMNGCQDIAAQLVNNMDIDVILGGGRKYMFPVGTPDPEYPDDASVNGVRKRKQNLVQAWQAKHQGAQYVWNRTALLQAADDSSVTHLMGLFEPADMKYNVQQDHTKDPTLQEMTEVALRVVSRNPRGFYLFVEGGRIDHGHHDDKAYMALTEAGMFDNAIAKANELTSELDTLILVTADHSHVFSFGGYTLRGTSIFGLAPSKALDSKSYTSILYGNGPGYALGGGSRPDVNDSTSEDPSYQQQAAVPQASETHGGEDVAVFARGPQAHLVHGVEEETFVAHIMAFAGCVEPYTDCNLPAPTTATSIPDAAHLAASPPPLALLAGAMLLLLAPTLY

`Nn1c(S)nnc1-c1ccncc1`: the IC50 on Acetylcholinesterase amounted to 13.5 µM; against Cholinesterase, 49.6 µM; in assay [1], 4.43 µM. For the same compound, the inhibition of growth at 100 µM in assay [2] was found to be 48.3%; with NCI-H157 [6] it was 51.5%; with Leishmania major [10] (read-out: GI), 39.5%. Also, the inhibition of growth at 10 µM amounted to 45.1% in assay [3] and 47.4% in the assay with NCI-H157 [7]. The inhibition of growth at 1 µM in assay [4] was found to be 42.1%; in the assay with NCI-H157 [8], 43.4%. In addition, the values for the inhibition of growth at 0.1 µM (in assay [5]; with NCI-H157 [9]) were 39.6% and 40.4%, respectively. Further, testing at 10 µM in the assay on Leishmania major [11] gave an inhibition of 36.7%. In addition, the inhibition at 1 µM in the assay on Leishmania major [12] was found to be 33.6%. In the assay with Leishmania major [13], this compound displayed an inhibition at 0.1 µM of 30.9%.
With `Fc1ccc(OCc2nn3c(-c4ccncc4)nnc3s2)cc1`, the values for the IC50 (on Acetylcholinesterase; against Cholinesterase; in [1]) were 36.8 µM, 54.1 µM and 2.59 µM, respectively. Besides, the inhibition of growth at 100 µM in assay [2] stood at 52.7%; in the assay with NCI-H157 [6], 32%. In addition, the inhibition of growth at 10 µM in [3] worked out at 48.3%; in the assay with NCI-H157 [7], 28.5%. In addition, the inhibition of growth at 1 µM is 45.4% in assay [4] and 25.6% in the assay on NCI-H157 [8]. The inhibition of growth at 0.1 µM turned out to be 43.8% in assay [5] and 21.3% with NCI-H157 [9]. In the assay on Leishmania major [10], 100 µM produced 53.8% inhibition. The inhibition at 10 µM in the assay on Leishmania major [11] was 51.4%. Also, at 1 µM the inhibition in the assay with Leishmania major [12] was 49.1%. For the same compound, 0.1 µM produced 46.7% inhibition in the assay on Leishmania major [13].
`CC[C@]1(O)C[C@H]2CN(CCc3c([nH]c4ccccc34)[C@@](C(=O)OC)(c3cc4c(cc3OC)N(C=O)[C@H]3[C@@](O)(C(=O)OC)[C@H](OC(C)=O)[C@]5(CC)C=CCN6CC[C@]43[C@@H]65)C2)C1` [VINCRISTINE]: the inhibition of growth at 100 µM (in [2]; in the assay with NCI-H157 [6]) was 74.5% throughout. Moreover, the inhibition of growth at 10 µM (in assay [3]; in the assay with NCI-H157 [7]) was 72.6% each time. The inhibition of growth at 1 µM (in assay [4]; with NCI-H157 [8]) was 70.9% each time. In addition, the inhibition of growth at 0.1 µM (in assay [5]; in the assay on NCI-H157 [9]) was 69.8% each time.
Consider `c1ccc2c(C3=Nn4c(nnc4-c4ccncc4)SC3)cccc2c1`, for which the 50% inhibitory concentration (IC50) at Acetylcholinesterase is 13.7 µM; against Cholinesterase, 52.8 µM; in assay [1], 4.45 µM. The figures for the inhibition of growth at 100 µM (in assay [2]; with NCI-H157 [6]) were 69.2% and 68.2%, respectively. In addition, the inhibition of growth at 10 µM in assay [3] turned out to be 64.7%; in the assay with NCI-H157 [7] it was 63.7%. For the same compound, the inhibition of growth at 1 µM in assay [4] was found to be 60.7%; in the assay on NCI-H157 [8] it was 59.9%. Also, the inhibition of growth at 0.1 µM in assay [5] is 53.3%; with NCI-H157 [9], 55.2%. Also, the inhibition at 100 µM in the assay with Leishmania major [10] was found to be 55.6%. In the assay with Leishmania major [11], this compound came in with an inhibition at 10 µM of 52.9%. In addition, in the assay on Leishmania major [12], the inhibition at 1 µM was found to be 49%. This compound also displayed an inhibition at 0.1 µM in the assay with Leishmania major [13] of 47.3%.
For the compound `O=[N+]([O-])c1cccc(C2=Nn3c(nnc3-c3ccncc3)SC2)c1`, the values for the half-maximal inhibitory concentration (IC50) (at Acetylcholinesterase; against Cholinesterase; in assay [1]) were 28 µM, 16.6 µM and 3.59 µM, respectively. Also, the inhibition of growth at 100 µM in [2] came out at 67.1%; with NCI-H157 [6] it was 69.4%. Moreover, the inhibition of growth at 10 µM in assay [3] was 62.5%; with NCI-H157 [7], 65.5%. In addition, the inhibition of growth at 1 µM in assay [4] was determined as 55.1%; with NCI-H157 [8] it was 62.1%. Further, the inhibition of growth at 0.1 µM was found to be 48.2% in assay [5] and 57.9% with NCI-H157 [9]. In the assay on Leishmania major [10], this compound registered an inhibition at 100 µM of 63.1%. This compound also registered an inhibition at 10 µM with Leishmania major [11] of 59.6%. The same compound showed an inhibition at 1 µM in the assay on Leishmania major [12] of 57.5%. The same compound yielded an inhibition at 0.1 µM in the assay on Leishmania major [13] of 54.6%.
Consider `COc1ccc(OCc2nn3c(-c4ccncc4)nnc3s2)cc1`, for which the results for the IC50 (at Acetylcholinesterase; at Cholinesterase; in assay [1]) were 0.77 µM, 37.9 µM and 3.72 µM, respectively. In addition, the inhibition of growth at 100 µM in assay [2] came out at 74%; in the assay on NCI-H157 [6], 68.9%. Also, the inhibition of growth at 10 µM amounted to 71.9% in [3] and 65.6% in the assay with NCI-H157 [7]. For the same compound, the values for the inhibition of growth at 1 µM (in [4]; in the assay with NCI-H157 [8]) were 68.8% and 61.7%, respectively. Further, the inhibition of growth at 0.1 µM in assay [5] turned out to be 63.3%; with NCI-H157 [9], 57.2%. In the assay with Leishmania major [10], this compound yielded an inhibition at 100 µM of 60.5%. In the assay with Leishmania major [11], this compound registered an inhibition at 10 µM of 57.2%. For the same compound, 1 µM produced 52.2% inhibition in the assay on Leishmania major [12]. The same compound registered an inhibition at 0.1 µM in the assay with Leishmania major [13] of 49.6%.

By IC50 is commonly meant the concentration that inhibits the measured activity by half. A lower IC50 goes with higher potency. As a reminder, the inhibition is the percentage by which the read-out fell short of the control. Read a high inhibition as a strong effect.
